ChEMBL document CHEMBL1134340, “GnRH antagonists: a new generation of long acting analogues incorporating p-ureido-phenylalanines at positions 5 and 6” (J Med Chem, 2001)
≈ marks a conversion by molar mass, not a printed value. Where a SMILES comes first, the peptide text is derived from it. [ ]: non-standard residue; d: D form. d(hArg(Et2)) = CCN=C(NCC)NCCCC[C@@H](N)C(=O)O; hArg(Et2) = CCN=C(NCC)NCCCC[C@H](N)C(=O)O; dPhe(4-Cl) = N[C@H](Cc1ccc(Cl)cc1)C(=O)O; d2Nal = N[C@H](Cc1ccc2ccccc2c1)C(=O)O; dCit = NC(=O)NCCC[C@@H](N)C(=O)O; d3Pal = N[C@H](Cc1cccnc1)C(=O)O

Legend:
Rattus norvegicus [1] = organism: Rattus norvegicus; assay: Compound was tested for inhibition of Leutenizing hormone release at 48 hours (intermediate duration) in castrated male rat assay; format: functional
Method in brief: (§1)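 Male Sprague-Dawley rats (180-200 g), castrated under ether 10 days earlier, 5 per group. 50 µg/rat given sc in 100 µL 40 mM phosphate buffer with 0.1% BSA and 0.6% DMSO; acyline run as internal standard. Tail blood taken predose and at 24, 48, 72, 96 (sometimes 120) h; plasma LH by RIA. Duration classed by >80% LH inhibition at each time.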

Rattus norvegicus [2] = organism: Rattus norvegicus; assay: Compound was tested for inhibition of Leutenizing hormone release at 24 hours (very short duration) in castrated male rat assay; NI means no inhibition at 24 hr; format: functional, organism-based; method in brief: as §1
Rattus norvegicus [3] = organism: Rattus norvegicus; assay: Compound was tested for histamine release at a concentration of 100 ug/mL; format: functional
Method in brief: (§2)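 Sprague-Dawley rat peritoneal mast cells, Percoll-purified, in heparinized balanced salt solution with albumin, pH 7.2. Cells exposed to compound or vehicle for 2 min at 37 °C. Supernatant histamine measured spectrofluorometrically after o-phthalaldehyde derivatization; pellets lysed for retained histamine. Reported as % of total histamine released, corrected for spontaneous release in vehicle.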

Rattus norvegicus [4] = organism: Rattus norvegicus; assay: Compound was tested for histamine release at a concentration of 30 ug/mL; format: functional; method in brief: as §2
Rattus norvegicus [5] = organism: Rattus norvegicus; assay: Compound was tested for histamine release at a concentration of 10 ug/mL; format: functional; method in brief: as §2
Rattus norvegicus [6] = organism: Rattus norvegicus; assay: Effective dose for histamine release was determined; format: functional
Method in brief: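 ED50 for histamine release calculated from % release values across concentrations in rat peritoneal mast cell assay (2 min, 37 °C, o-phthalaldehyde fluorometric read-out, corrected for vehicle release).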

Rattus norvegicus [7] = organism: Rattus norvegicus; assay: Compound was tested for histamine release at a concentration of 150 ug/mL; format: functional; method in brief: as §2
Rattus norvegicus [8] = organism: Rattus norvegicus; assay: Compound was tested for histamine release at a concentration of 3 ug/mL; format: functional; method in brief: as §2
Rattus norvegicus [9] = organism: Rattus norvegicus; assay: Compound was tested for inhibition of Leutenizing hormone release at 72 hours (long duration) in castrated male rat assay; format: functional; set-up: concentration or dose not given beside the values; method in brief: as §1
Rattus norvegicus [10] = organism: Rattus norvegicus; assay: Compound was tested for histamine release at a concentration of 1 ug/mL; format: functional; method in brief: as §2
[11] = biological target: T1, Gonadotropin-releasing hormone receptor (Homo sapiens, UniProt P30968); assay: Antagonism of human GnHR receptor, determined in a reporter gene assay in HEK293 cells; format: functional, cell-based
T1 sequence (P30968 whole entry): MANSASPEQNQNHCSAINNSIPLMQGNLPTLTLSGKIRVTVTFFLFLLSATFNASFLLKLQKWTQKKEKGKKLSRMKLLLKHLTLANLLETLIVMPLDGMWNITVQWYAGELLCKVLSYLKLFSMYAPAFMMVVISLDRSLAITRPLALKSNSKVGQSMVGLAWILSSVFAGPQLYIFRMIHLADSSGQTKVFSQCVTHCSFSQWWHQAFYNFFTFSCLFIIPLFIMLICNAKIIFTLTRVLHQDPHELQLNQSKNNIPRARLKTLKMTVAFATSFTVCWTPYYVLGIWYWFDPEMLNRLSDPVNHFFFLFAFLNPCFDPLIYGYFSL
Method in brief: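 HEK293 cells stably expressing cloned human GnRH receptor plus luciferase reporter under LH alpha subunit promoter, plated 24 h before assay. Compound in 1% DMSO added 10 min at 37 °C, then GnRH at 3 nM final; 5 h incubation, luciferase luminescence read. Six concentrations in duplicate; blank-subtracted cps as % of GnRH control; mean of two determinations.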

[12] = biological target: T1, Gonadotropin-releasing hormone receptor; assay: Competitive antagonism of GnRH-induced response in the reporter gene assay; format: functional; details: read-out: pA2 (converted)
Method in brief: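 Same HEK293 human GnRH receptor luciferase reporter cells. Seven-point GnRH curve (10 µM to 10 pM final) run in duplicate without or with four to five increasing compound concentrations (10 min preincubation, 37 °C), then 5 h and luminescence. GnRH EC50 at each level by four-parameter logistic fit, giving pA2; mean of two determinations in duplicate.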

Structure (SMILES) | Inhibition (Rattus norvegicus [1]) [%] | NI (Rattus norvegicus [2]) | HR (Rattus norvegicus [5]) [%] | ED50 (Rattus norvegicus [6]) [µg/mL] | also measured
CC(=O)N[C@H](Cc1ccc2ccccc2c1)C(=O)N[C@H](Cc1ccc(Cl)cc1)C(=O)N[C@H](Cc1cccnc1)C(=O)N[C@@H](CO)C(=O)N[C@@H](Cc1ccc(NC(=O)[C@H]2CC(=O)NC(=O)N2)cc1)C(=O)N[C@H](Cc1ccc(CNC(N)=O)cc1)C(=O)N[C@@H](CC(C)C)C(=O)N[C@@H](CCCCNC(C)C)C(=O)N1CCC[C@H]1C(=O)N[C@H](C)C(N)=O | >80 | – | – | – | –
CC(=O)Nc1ccc(C[C@@H](NC(=O)[C@@H](NC(=O)[C@H](CO)NC(=O)[C@@H](Cc2cccnc2)NC(=O)[C@@H](Cc2ccc(Cl)cc2)NC(=O)[C@@H](Cc2ccc3ccccc3c2)NC(C)=O)N(C)C(N)=O)C(=O)N[C@@H](CC(C)C)C(=O)N[C@@H](CCCCNC(C)C)C(=O)N2CCC[C@H]2C(=O)N[C@H](C)C(N)=O)cc1 | – | no inhibition at 24 hr | – | – | –
CC(=O)O.CC(=O)O.CC/N=C(\NCC)NCCCC[C@H](NC(=O)[C@H](CC(C)C)NC(=O)[C@@H](CCCCN/C(=N/CC)NCC)NC(=O)[C@H](Cc1ccc(O)cc1)NC(=O)[C@H](CO)NC(=O)[C@@H](Cc1cccnc1)NC(=O)[C@@H](Cc1ccc(Cl)cc1)NC(=O)[C@@H](Cc1ccc2ccccc2c1)NC(C)=O)C(=O)N1CCC[C@H]1C(=O)N[C@H](C)C(N)=O [GANIRELIX ACETATE] (Ac-[d2Nal][dPhe(4-Cl)][d3Pal]SY[d(hArg(Et2))]L[hArg(Et2)]P[dA]-NH2) | >80 | – | 30 | 11 | HR (Rattus norvegicus [3]): 62%; HR (Rattus norvegicus [4]): 57%
CC(=O)Nc1ccc(C[C@@H](NC(=O)[C@H](CNC(=O)[C@@H]2CC(=O)NC(=O)N2)NC(=O)[C@H](CO)NC(=O)[C@@H](Cc2cccnc2)NC(=O)[C@@H](Cc2ccc(Cl)cc2)NC(=O)[C@@H](Cc2ccc3ccccc3c2)NC(C)=O)C(=O)N[C@@H](CC(C)C)C(=O)N[C@@H](CCCCNC(C)C)C(=O)N2CCC[C@H]2C(=O)N[C@H](C)C(N)=O)cc1 | – | no inhibition at 24 hr | – | – | HR (Rattus norvegicus [7]): 96%
CC(=O)N[C@H](Cc1ccc2ccccc2c1)C(=O)N[C@H](Cc1ccc(Cl)cc1)C(=O)N[C@H](Cc1cccnc1)C(=O)N[C@@H](CO)C(=O)N[C@@H](Cc1ccc(O)cc1)C(=O)N[C@H](CCCNC(N)=O)C(=O)N[C@@H](CC(C)C)C(=O)N[C@@H](CCCNC(=N)N)C(=O)N1CCC[C@H]1C(=O)N[C@H](C)C(N)=O [CETRORELIX] (Ac-[d2Nal][dPhe(4-Cl)][d3Pal]SY[dCit]LRP[dA]-NH2) | – | – | 64 | 1.3 (≈ 0.908 µM) | HR (Rattus norvegicus [8]): 5%; Inhibition (Rattus norvegicus [9]): >80%; HR (Rattus norvegicus [10]): 34%; IC50 [11]: 4.2 nM; Kb [12]: 1.26 nM
CC(=O)N[C@H](Cc1ccc2ccccc2c1)C(=O)N[C@H](Cc1ccc(Cl)cc1)C(=O)N[C@H](Cc1cccnc1)C(=O)N[C@@H](CO)C(=O)N[C@@H](CCCCNC(=O)[C@H]1CC(=O)NC(=O)N1)C(=O)N[C@H](CCCCNC(=O)[C@@H]1CC(=O)NC(=O)N1)C(=O)N[C@@H](CC(C)C)C(=O)N[C@@H](CCCCNC(C)C)C(=O)N1CCC[C@H]1C(=O)N[C@H](C)C(N)=O | – | no inhibition at 24 hr | – | – | –
